In ChEMBL document CHEMBL1914327, “Unichiral 2-(2'-pyrrolidinyl)-1,4-benzodioxanes: the 2R,2'S diastereomer of the N-methyl-7-hydroxy analogue is a potent α4β2- and α6β2-nicotinic acetylcholine receptor partial agonist” (J Med Chem, 2011):
The source made the active and inactive calls. No cut-off for these calls is given here.

Key:
[1] = molecular target: T1, Neuronal acetylcholine receptor; alpha4/beta2 (Rattus norvegicus, UniProt P09483+P12390); assay: Displacement of [3H]epibatidine from alpha4beta2 nAChR in Sprague-Dawley rat cerebral cortex by beta counting; type: tissue-based
How it was run: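 Sprague-Dawley rat cortical membranes in Tris buffer pH 7 with protease inhibitors. Membranes first blocked with 1 μM α-bungarotoxin. Compound (10 pM to 10 mM) preincubated 30 min at rt, then 0.1 nM [3H]epibatidine (final) added overnight at 4 °C. Nonspecific binding defined with 100 nM unlabeled epibatidine. Filtered and beta counted. Ki from three independent experiments fitted by LIGAND.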

[2] = molecular target: Neuronal acetylcholine receptor subunit alpha-7 (Rattus norvegicus, UniProt Q05941); assay: Displacement of [125I]alpha-bungarotoxin from alpha7 nAChR in Sprague-Dawley rat cerebral cortex […]; type: tissue-based
[3] = molecular target: T2, Neuronal acetylcholine receptor; alpha4/beta2 (Rattus norvegicus) (UniProt P09483+P12390); assay: Agonist activity at rat alpha4beta2 nAChR assessed as [3H]dopamine release from rat striatum by beta counting relative to 10 uM nicotine; type: functional
How it was run: (§1)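 Rat striatal slices (150 μm) were preloaded for 30 min with 100 nM [3H]DA in Krebs buffer containing 10 μM pargyline, then washed with pargyline plus 0.5 μM nomifensine. Slices were exposed to agonist for 5 min at 37 °C. […] EC50/Emax came from nonlinear regression; six replicates, ≥3 experiments.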

[4] = molecular target: T1, Neuronal acetylcholine receptor; alpha4/beta2; assay: Agonist activity at rat alpha4beta2 nAChR assessed as [3H]dopamine release by beta counting; type: functional; how it was run: as §1
[5] = molecular target: T3, Neuronal acetylcholine receptor subunit alpha-6/beta-3 (Rattus norvegicus) (UniProt P12391+P43143); assay: Agonist activity at rat alpha6beta2 nAChR assessed as [3H]dopamine release from rat striatum by beta counting relative to 10 uM nicotine; type: functional
Rattus norvegicus = organism: Rattus norvegicus; assay: Selectivity ratio of Ki for alpha7 nAChR in Sprague-Dawley rat cerebral cortex to Ki for alpha4beta2 nAChR in Sprague-Dawley rat cerebral cortex; type: tissue-based
How it was run: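 Sprague-Dawley rat cortical membranes, with compound (10 pM–10 mM) preincubated 30 min at rt. α4β2 assay: membranes pretreated with 1 μM α-bungarotoxin, then 0.1 nM [3H]epibatidine overnight at 4 °C. α7 assay: 1 nM [125I]α-bungarotoxin overnight at rt. Ki values were from LIGAND fits of three experiments, and the ratio was taken from these Ki values.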

[6] = molecular target: Neuronal acetylcholine receptor; alpha3/beta4 (Homo sapiens, UniProt P30926+P32297); assay: Displacement of [3H]epibatidine from human alpha3beta4 nAChR expressed in human HEK293 cells by scintillation counting; type: cell-based
How it was run: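 Membranes from HEK293 cells transiently transfected with α3 and β4 cDNAs (harvested at 48 h). Compound was preincubated for 5 min, then 0.25 nM [3H]epibatidine was added overnight at 4 °C in Tris buffer (pH 7) with BSA and no Tween. Nonspecific binding used 100 nM epibatidine. Ki was fitted from three experiments in triplicate.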

HEK293 = assay: Selectivity ratio of Ki for human alpha3beta4 nAChR expressed in human HEK293 cells to Ki for alpha4beta2 nAChR in rat cerebral cortex; type: cell-based
[7] = molecular target: T1, Neuronal acetylcholine receptor; alpha4/beta2; assay: Partial agonist activity at Nicotinic acetylcholine alpha4beta2 receptor in rat striatum assessed as [3H]dopamine release by beta counting; type: functional, tissue-based
How it was run: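 Rat striatal slices (150 μm) were preloaded for 30 min with 100 nM [3H]DA in Krebs buffer containing 10 μM pargyline, then washed with pargyline plus 0.5 μM nomifensine. Slices were exposed to agonist for 5 min at 37 °C.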

[8] = molecular target: T2, Neuronal acetylcholine receptor; alpha4/beta2 (Rattus norvegicus); assay: Partial agonist activity at Nicotinic acetylcholine alpha4beta2 receptor in rat striatum assessed as [3H]dopamine release by beta counting relative to nicotine; type: functional, tissue-based; how it was run: as §1
[9] = molecular target: Neuronal acetylcholine receptor; alpha3/beta4 (Rattus norvegicus, UniProt P04757+P12392); assay: Partial agonist activity at rat alpha3beta4 nAChR assessed as [3H]noradrenaline release from rat […] by beta counting; type: functional
[10] = molecular target: T3, Neuronal acetylcholine receptor subunit alpha-6/beta-3 (Rattus norvegicus); assay: Partial agonist activity at alpha6beta2 nAChR in rat striatum assessed as decrease in [3H]dopamine release by beta counting in the presence of antagonist alphaconotoxin MII; type: functional, tissue-based

Sequence of Neuronal acetylcholine receptor subunit alpha-7 (Q05941 whole entry): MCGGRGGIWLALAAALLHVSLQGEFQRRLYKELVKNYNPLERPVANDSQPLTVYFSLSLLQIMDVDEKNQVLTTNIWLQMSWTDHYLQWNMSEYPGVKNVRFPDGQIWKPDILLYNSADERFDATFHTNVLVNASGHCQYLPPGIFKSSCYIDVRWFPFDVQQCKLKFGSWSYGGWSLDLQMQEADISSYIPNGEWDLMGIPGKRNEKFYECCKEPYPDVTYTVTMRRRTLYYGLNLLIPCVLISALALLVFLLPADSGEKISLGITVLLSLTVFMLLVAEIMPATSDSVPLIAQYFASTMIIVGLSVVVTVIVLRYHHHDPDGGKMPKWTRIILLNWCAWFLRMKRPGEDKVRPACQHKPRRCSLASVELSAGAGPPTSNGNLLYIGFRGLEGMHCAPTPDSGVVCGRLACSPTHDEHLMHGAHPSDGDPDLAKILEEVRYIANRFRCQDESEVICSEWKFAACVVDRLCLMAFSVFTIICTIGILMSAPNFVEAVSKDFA
T1 sequence (P09483 whole entry): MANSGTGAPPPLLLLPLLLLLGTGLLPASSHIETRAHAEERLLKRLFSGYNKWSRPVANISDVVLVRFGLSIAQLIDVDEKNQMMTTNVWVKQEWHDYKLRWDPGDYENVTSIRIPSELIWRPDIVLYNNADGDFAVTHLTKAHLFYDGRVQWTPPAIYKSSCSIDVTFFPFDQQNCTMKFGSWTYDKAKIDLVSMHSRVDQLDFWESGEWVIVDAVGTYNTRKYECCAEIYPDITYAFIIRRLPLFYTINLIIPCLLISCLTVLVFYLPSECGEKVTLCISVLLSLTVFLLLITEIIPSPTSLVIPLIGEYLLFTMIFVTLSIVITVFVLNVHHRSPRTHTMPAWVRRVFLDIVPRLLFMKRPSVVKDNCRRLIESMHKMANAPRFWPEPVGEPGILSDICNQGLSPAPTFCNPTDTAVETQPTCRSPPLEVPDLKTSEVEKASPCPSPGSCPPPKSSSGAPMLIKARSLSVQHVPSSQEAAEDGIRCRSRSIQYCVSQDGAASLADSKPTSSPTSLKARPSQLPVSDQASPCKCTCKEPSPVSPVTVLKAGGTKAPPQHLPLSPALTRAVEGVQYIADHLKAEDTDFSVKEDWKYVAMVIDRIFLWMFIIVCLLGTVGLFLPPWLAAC
T1 sequence (P12390 whole entry): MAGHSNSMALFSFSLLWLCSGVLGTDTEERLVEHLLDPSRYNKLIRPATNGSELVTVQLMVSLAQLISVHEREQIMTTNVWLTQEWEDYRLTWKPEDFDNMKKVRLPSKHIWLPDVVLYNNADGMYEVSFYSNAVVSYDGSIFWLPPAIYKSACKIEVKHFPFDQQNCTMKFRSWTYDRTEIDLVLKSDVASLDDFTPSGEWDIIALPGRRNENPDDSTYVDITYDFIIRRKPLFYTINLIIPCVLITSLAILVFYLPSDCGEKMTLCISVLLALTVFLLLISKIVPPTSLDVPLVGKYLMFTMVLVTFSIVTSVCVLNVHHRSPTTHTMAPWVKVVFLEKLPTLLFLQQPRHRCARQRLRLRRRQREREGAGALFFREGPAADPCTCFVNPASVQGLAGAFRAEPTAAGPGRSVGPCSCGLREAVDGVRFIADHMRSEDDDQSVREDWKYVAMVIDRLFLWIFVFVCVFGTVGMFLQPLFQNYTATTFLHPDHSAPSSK
Sequence of Neuronal acetylcholine receptor; alpha3/beta4 (Homo sapiens, UniProt P30926+P32297) (P30926 whole entry): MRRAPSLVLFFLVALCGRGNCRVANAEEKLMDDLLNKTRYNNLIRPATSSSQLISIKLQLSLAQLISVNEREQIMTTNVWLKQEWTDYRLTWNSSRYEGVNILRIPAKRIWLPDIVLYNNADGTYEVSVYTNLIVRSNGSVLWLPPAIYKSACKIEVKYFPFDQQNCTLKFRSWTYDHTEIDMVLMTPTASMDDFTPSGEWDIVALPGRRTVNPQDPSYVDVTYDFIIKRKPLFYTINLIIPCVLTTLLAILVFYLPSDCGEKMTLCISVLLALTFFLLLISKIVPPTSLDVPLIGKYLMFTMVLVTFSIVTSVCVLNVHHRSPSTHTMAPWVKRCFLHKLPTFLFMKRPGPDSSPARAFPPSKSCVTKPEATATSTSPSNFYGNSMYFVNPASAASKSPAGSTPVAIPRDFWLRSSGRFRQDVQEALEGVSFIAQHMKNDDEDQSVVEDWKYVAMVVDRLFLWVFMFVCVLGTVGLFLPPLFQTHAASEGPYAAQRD
Sequence of Neuronal acetylcholine receptor; alpha3/beta4 (Homo sapiens, UniProt P30926+P32297) (P32297 whole entry): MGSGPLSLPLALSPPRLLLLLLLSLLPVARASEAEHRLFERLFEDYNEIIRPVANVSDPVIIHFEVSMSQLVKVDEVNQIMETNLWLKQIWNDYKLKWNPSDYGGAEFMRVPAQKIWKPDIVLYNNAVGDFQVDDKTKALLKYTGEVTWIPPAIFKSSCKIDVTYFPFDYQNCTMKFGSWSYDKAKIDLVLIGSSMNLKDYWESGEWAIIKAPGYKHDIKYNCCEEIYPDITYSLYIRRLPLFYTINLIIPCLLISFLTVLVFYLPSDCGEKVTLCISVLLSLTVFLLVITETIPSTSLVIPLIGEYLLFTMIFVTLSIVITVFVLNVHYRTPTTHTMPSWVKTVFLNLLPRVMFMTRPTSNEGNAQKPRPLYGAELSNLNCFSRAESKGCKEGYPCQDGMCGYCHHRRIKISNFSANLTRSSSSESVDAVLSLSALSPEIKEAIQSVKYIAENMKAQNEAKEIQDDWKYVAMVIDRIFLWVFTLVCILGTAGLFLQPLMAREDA
Sequence of Neuronal acetylcholine receptor; alpha3/beta4 (Rattus norvegicus, UniProt P04757+P12392) (P04757 whole entry): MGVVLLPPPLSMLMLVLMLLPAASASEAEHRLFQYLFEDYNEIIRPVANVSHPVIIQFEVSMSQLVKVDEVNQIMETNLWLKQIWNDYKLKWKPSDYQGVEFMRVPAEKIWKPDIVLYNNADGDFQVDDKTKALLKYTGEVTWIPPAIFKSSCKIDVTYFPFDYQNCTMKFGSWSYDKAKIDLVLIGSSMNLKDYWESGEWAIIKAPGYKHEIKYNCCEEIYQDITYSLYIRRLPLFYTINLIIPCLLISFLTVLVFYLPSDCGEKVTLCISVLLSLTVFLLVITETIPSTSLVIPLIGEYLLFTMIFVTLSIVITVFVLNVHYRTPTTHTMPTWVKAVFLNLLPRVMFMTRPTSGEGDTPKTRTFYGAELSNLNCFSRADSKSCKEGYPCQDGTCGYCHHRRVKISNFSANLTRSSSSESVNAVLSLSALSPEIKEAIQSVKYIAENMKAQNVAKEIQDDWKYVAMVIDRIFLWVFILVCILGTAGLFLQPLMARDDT
Sequence of Neuronal acetylcholine receptor; alpha3/beta4 (Rattus norvegicus, UniProt P04757+P12392) (P12392 whole entry): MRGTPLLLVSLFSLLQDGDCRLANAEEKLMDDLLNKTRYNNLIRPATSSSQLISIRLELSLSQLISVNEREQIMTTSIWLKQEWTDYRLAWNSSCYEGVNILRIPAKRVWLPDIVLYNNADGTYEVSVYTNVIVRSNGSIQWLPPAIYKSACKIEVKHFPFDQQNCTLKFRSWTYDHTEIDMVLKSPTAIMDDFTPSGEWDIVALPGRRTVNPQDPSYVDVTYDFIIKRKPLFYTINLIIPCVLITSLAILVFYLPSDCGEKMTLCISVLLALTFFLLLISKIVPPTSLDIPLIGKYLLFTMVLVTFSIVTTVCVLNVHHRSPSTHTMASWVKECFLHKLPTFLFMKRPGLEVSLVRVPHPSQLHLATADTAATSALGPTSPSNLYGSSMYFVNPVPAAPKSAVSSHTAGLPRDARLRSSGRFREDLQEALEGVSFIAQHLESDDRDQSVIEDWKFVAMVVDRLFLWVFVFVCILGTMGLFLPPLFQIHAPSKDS

Structure (SMILES) | Ki [1] [µM] | Ki [2] [µM] | further results
Cc1ccc2c(c1)O[C@@H]([C@@H]1CCCN1C)CO2 | 5.7 | 64 | 
CN1CCC[C@H]1[C@@H]1COc2ccc(-c3ccccc3)cc2O1 | 35 | 36 | 
c1cnc2cc3c(cc2n1)[C@@H]1CNC[C@H]3C1 [VARENICLINE] |  |  | Efficacy [3]: 49%; EC50 [4]: 0.046 µM; Efficacy [5]: 49%
CN1CCC[C@H]1[C@H]1COc2ccc(Br)cc2O1 | 3 | 22 | Kd [1]: 0.036 nM; Kd [2]: 0.0003 µM
Oc1ccc2c(c1)O[C@H]([C@@H]1CCCN1)CO2 | 9 | 33 | 
COc1ccc2c(c1)O[C@@H]([C@@H]1CCCN1C)CO2 | 4.2 | 26 | 
CC(C)Oc1ccc2c(c1)O[C@@H]([C@@H]1CCCN1C)CO2 | 3.2 | 43 | 
CN1CCC[C@H]1[C@H]1COc2ccc(O)cc2O1 | 0.421 | 20 | Ratio Ki (Rattus norvegicus): 47
CN1CCC[C@@H]1[C@@H]1COc2ccc(O)cc2O1 | 3 | 1.3 | 
Oc1ccc2c(c1)O[C@@H]([C@H]1CCCN1)CO2 | 18 | 35 | 
CN1CCC[C@H]1[C@H]1COc2ccc(CO)cc2O1 | 9.5 | 12 | 
Cc1ccc2c(c1)O[C@H]([C@@H]1CCCN1C)CO2 | 42 | 126 | 
CC(C)Oc1ccc2c(c1)O[C@H]([C@@H]1CCCN1C)CO2 | 9.3 | 6.1 | 
CN1CCC[C@H]1[C@@H]1COc2ccc(CO)cc2O1 | 51 | 60 | 
Oc1ccc2c(c1)O[C@H]([C@H]1CCCN1)CO2 | 1.3 | 3 | 
CN1CCC[C@H]1[C@H]1COc2ccc(-c3ccccc3)cc2O1 | 3.1 | 51 | 
CC(=O)c1ccc2c(c1)O[C@H]([C@@H]1CCCN1C)CO2 (racemic) | 97 | 110 | 
COc1ccc2c(c1)O[C@H]([C@@H]1CCCN1C)CO2 | 17 | 32 | 
CN1CCC[C@@H]1[C@H]1COc2ccc(O)cc2O1 | 3.5 | 4.5 | 
CN1CCC[C@H]1[C@@H]1COc2ccc(O)cc2O1 | 0.012 | 0.427 | Ratio Ki (Rattus norvegicus): 35; Ki [6]: 0.31 µM; Ratio Ki (HEK293): 26; EC50 [7]: 0.082 µM; Efficacy [8]: 51%; EC50 [9]: 17.6 µM; Activity [10]: inactive
Oc1ccc2c(c1)O[C@@H]([C@@H]1CCCN1)CO2 | 1.2 | 53 | 
CC(=O)c1ccc2c(c1)O[C@@H]([C@@H]1CCCN1C)CO2 | 11.7 | 30 | 
CN1CCC[C@H]1[C@@H]1COc2ccc(Br)cc2O1 | 8.1 | 22 | 
